In ChEMBL document CHEMBL1806469, “Design, synthesis, and antiproliferative activity of new 1H-pyrrolo[3,2-c]pyridine derivatives against melanoma cell lines” (Eur J Med Chem, 2011):

How the values were obtained:
A-375 = experiment: Antiproliferation activity against human A375P cells after 48 hrs by MTT assay in presence of fetal bovine serum; assay type: functional, cell-based; conditions: A-375, 48 h
Summary of the method: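 A375P cells kept in DMEM with 10% FBS and 1% penicillin/streptomycin at 37 °C, 5% CO2. Plated at 5 × 10³ cells/well, left 24 h, then given 12 concentrations (3-fold serial dilution) for 48 h. Viability read by MTT reduction at 590 nm. IC50 from the dose-response curve; each compound tested in triplicate.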

NIH3T3 = experiment: Antiproliferation activity against mouse NIH/3T3 cells after 48 hrs by MTT assay in presence of bovine calf serum; assay type: cell-based; conditions: NIH3T3, 48 h
UACC-62 = experiment: Antiproliferation activity against human UACC62 cells after 48 hrs by SRB assay; assay type: functional, cell-based; conditions: UACC-62, 48 h
Summary of the method: (§1)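 Run by the NCI. Cells grown in RPMI 1640 with 5% FBS and 2 mM glutamine, plated at 5000–40,000 cells/well by doubling time, and left 24 h at 37 °C, 5% CO2. Time-zero plates fixed with TCA. Drug (DMSO stock) given at five concentrations for 48 h. Cells fixed with cold TCA (final 10%), stained with 0.4% SRB, and read at 515 nm. IC50 taken as 50% reduction in net protein increase versus control.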

LOX IMVI = experiment: Antiproliferation activity against human LOXIMVI cells after 48 hrs by SRB assay; assay type: functional, cell-based; summary of the method: as §1
SK-MEL-28 = experiment: Antiproliferation activity against human SK-MEL-28 cells after 48 hrs by SRB assay; assay type: functional, cell-based; conditions: SK-MEL-28, 48 h; summary of the method: as §1
SK-MEL-5 = experiment: Antiproliferation activity against human SK-MEL-5 cells after 48 hrs by SRB assay; assay type: functional, cell-based; conditions: SK-MEL-5, 48 h; summary of the method: as §1
Malme-3M = experiment: Antiproliferation activity against human MALME-3M cells after 48 hrs by SRB assay; assay type: functional, cell-based; summary of the method: as §1
MDA-MB-435 = experiment: Antiproliferation activity against human MDA-MB-435 cells after 48 hrs by SRB assay; assay type: functional, cell-based; conditions: MDA-MB-435, 48 h; summary of the method: as §1
SK-MEL-2 = experiment: Antiproliferation activity against human SK-MEL-2 cells after 48 hrs by SRB assay; assay type: functional, cell-based; conditions: SK-MEL-2, 48 h; summary of the method: as §1
UACC-257 = experiment: Antiproliferation activity against human UACC257 cells after 48 hrs by SRB assay; assay type: functional, cell-based; conditions: UACC-257, 48 h; summary of the method: as §1
M14 = experiment: Antiproliferation activity against human M14 cells after 48 hrs by SRB assay; assay type: functional, cell-based; conditions: M14, 48 h; summary of the method: as §1

Row | Structure (SMILES) | IC50 (A-375) | IC50 (NIH3T3) | other results
1 | Cc1cc(NC(=O)c2ccc(N3CCOCC3)c(C(F)(F)F)c2)ccc1-n1ccc2c(NC(=O)c3ccccc3)nccc21 | > 10 µM | – | –
2 | O=C(Nc1ccc(-n2ccc3c(NC(=O)c4ccccc4)nccc32)cc1)Nc1cccc(Cl)c1Cl | > 10 µM | – | –
3 | O=C(Nc1ccc(-n2ccc3c(NC(=O)c4ccccc4)nccc32)cc1)Nc1ccc(Cl)c(Cl)c1 | 0.2 µM | 11.5 µM | –
4 | O=C(Nc1ccc(-n2ccc3c(NC(=O)c4ccccc4)nccc32)cc1)Nc1cccc(C(F)(F)F)c1 | 7 µM | – | –
5 | O=C(Nc1ccc(-n2ccc3c(NC(=O)c4ccccc4)nccc32)cc1)Nc1ccc(Cl)c(C(F)(F)F)c1 | 2.4 µM | – | –
6 | O=C(Nc1ccc(-n2ccc3c(NC(=O)c4ccccc4)nccc32)cc1)Nc1cc(C(F)(F)F)cc(C(F)(F)F)c1 | 1.8 µM | – | –
7 | Cc1cc(NC(=O)Nc2cccc(Cl)c2Cl)ccc1-n1ccc2c(NC(=O)c3ccccc3)nccc21 | > 10 µM | – | –
8 | CCN1CCN(Cc2ccc(NC(=O)Nc3ccc(-n4ccc5c(NC(=O)c6ccccc6)nccc54)cc3)cc2C(F)(F)F)CC1 | 0.095 µM | 0.98 µM | IC50 (UACC-62): 1.27 µM; IC50 (LOX IMVI): 0.481 µM; IC50 (SK-MEL-28): 1.29 µM; IC50 (SK-MEL-5): 0.764 µM; IC50 (Malme-3M): 1.54 µM; IC50 (MDA-MB-435): 0.894 µM; IC50 (SK-MEL-2): 3.62 µM; IC50 (UACC-257): 1.59 µM; IC50 (M14): 1.22 µM
9 | Nc1nccc2c1ccn2-c1ccc(NC(=O)Nc2cccc(C(F)(F)F)c2)cc1 | 5.4 µM | – | –
10 | Nc1nccc2c1ccn2-c1ccc(NC(=O)Nc2ccc(Cl)c(C(F)(F)F)c2)cc1 | 8 µM | – | –
11 | O=C(Nc1ccc(-n2ccc3c(NC(=O)c4ccccc4)nccc32)cc1)c1cccc(C(F)(F)F)c1 | 0.1 µM | 0.05 µM | –
12 | O=C(Nc1ccc(-n2ccc3c(NC(=O)c4ccccc4)nccc32)cc1)c1ccc(Cl)c(C(F)(F)F)c1 | 0.0164 µM | 5.65 µM | –
13 | Cc1cn(-c2cc(C(=O)Nc3ccc(-n4ccc5c(NC(=O)c6ccccc6)nccc54)cc3)cc(C(F)(F)F)c2)cn1 | 0.8 µM | 5.57 µM | –
14 | O=C(Nc1ccc(-n2ccc3c(NC(=O)c4ccccc4)nccc32)cc1)c1ccc(N2CCOCC2)c(C(F)(F)F)c1 | 0.007 µM | 1.74 µM | IC50 (UACC-62): 0.485 µM; IC50 (LOX IMVI): 0.0456 µM; IC50 (SK-MEL-28): 0.292 µM; IC50 (SK-MEL-5): 0.138 µM; IC50 (Malme-3M): 11.5 µM; IC50 (MDA-MB-435): 0.119 µM; IC50 (SK-MEL-2): 0.637 µM; IC50 (UACC-257): 1.98 µM; IC50 (M14): 0.763 µM
15 | O=C(Nc1ccc(-n2ccc3c(NC(=O)c4ccccc4)nccc32)cc1)c1cc(N2CCOCC2)cc(C(F)(F)F)c1 | 0.3 µM | 0.27 µM | –
16 | Cc1cc(NC(=O)c2cccc(C(F)(F)F)c2)ccc1-n1ccc2c(NC(=O)c3ccccc3)nccc21 | > 10 µM | – | –
17 | Cc1cc(NC(=O)c2ccc(Cl)c(C(F)(F)F)c2)ccc1-n1ccc2c(NC(=O)c3ccccc3)nccc21 | 2.7 µM | – | –
18 | O=C(Nc1nccc2c1ccn2-c1ccc(NC(=O)c2ccc(-c3cc(C(F)(F)F)ccc3Cl)o2)cc1)c1ccccc1 | 1 µM | 15.9 µM | –
19 | Nc1nccc2c1ccn2-c1ccc(NC(=O)c2ccc(Cl)c(C(F)(F)F)c2)cc1 | 3.8 µM | – | –
20 | Nc1nccc2c1ccn2-c1ccc(NC(=O)c2ccc(N3CCOCC3)c(C(F)(F)F)c2)cc1 | 6.2 µM | – | –
21 | CNC(=O)c1cc(Oc2ccc(NC(=O)Nc3ccc(Cl)c(C(F)(F)F)c3)cc2)ccn1 [SORAFENIB] | 5.6 µM | 24.8 µM | –
